Test results reported in EPA's CvTdb concentration-time database.

Tests used:
rat [1] = test: concentration in blood after dosing; negative times count back from the end of exposure; conditions: inhalation
human = test: amount in urine after dosing (umol); conditions: dosed: tert-amyl methyl ether, 38.4 ppm, inhalation, duration: 4 hr
Outline: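 Points were largely digitised from plot screenshots with WebPlotDigitizer or otherwise copied from tables, and they remain in the units each source reported. They come from published in vivo toxicokinetic studies and two structured collections. Sampling and analytical methods follow each source and were often not reported.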

Rat [2] = test: concentration in plasma after dosing; conditions: dosed: Phenolphthalein, 25 mg/kg, iv, Male, F344
Rat [3] = test: concentration in plasma after dosing; conditions: dosed: Phenolphthalein, 25 mg/kg, iv, Female, F344
Rat [4] = test: concentration in plasma after dosing; conditions: dosed: Phenolphthalein, 25 mg/kg, iv, Male, F344; remark: listed apart in the source
Rat [5] = test: concentration in plasma after dosing; conditions: dosed: Phenolphthalein, 25 mg/kg, iv, Female, F344; remark: listed apart in the source
Rat [6] = test: concentration in plasma after dosing; conditions: dosed: Phenolphthalein, 25 mg/kg, iv, Male, F344; remark: listed apart in the source
Rat [7] = test: concentration in plasma after dosing; conditions: dosed: Phenolphthalein, 25 mg/kg, iv, Female, F344; remark: listed apart in the source
Rat [8] = test: concentration in plasma after dosing; conditions: dosed: Phenolphthalein, 25 mg/kg, iv, Female, F344; remark: listed apart in the source
Rat [9] = test: concentration in plasma after dosing; conditions: 5 h; dosed: Phenolphthalein; 25 mg/kg; iv; Male; F344
Rat [10] = test: concentration in plasma after dosing; conditions: 16 h; dosed: Phenolphthalein; 25 mg/kg; iv; Female; F344
Rat [11] = test: concentration in plasma after dosing; conditions: dosed: Phenolphthalein, 25 mg/kg, iv, Female, F344; remark: listed apart in the source
Rat [12] = test: concentration in plasma after dosing; conditions: 5 min; dosed: Phenolphthalein; 25 mg/kg; iv; Male; F344
Rat [13] = test: concentration in plasma after dosing; conditions: 2.5 min; dosed: Phenolphthalein; 25 mg/kg; iv; Male; F344
Rat [14] = test: concentration in plasma after dosing; conditions: 4 h; dosed: Phenolphthalein; 25 mg/kg; iv; Male; F344
Rat [15] = test: concentration in plasma after dosing; conditions: dosed: Phenolphthalein, 25 mg/kg, iv, Female, F344; remark: listed apart in the source
Rat [16] = test: concentration in plasma after dosing; conditions: 16 h; dosed: Phenolphthalein; 25 mg/kg; iv; Female; F344; remark: listed apart in the source
Rat [17] = test: concentration in plasma after dosing; conditions: dosed: Phenolphthalein, 25 mg/kg, iv, Female, F344; remark: listed apart in the source
Rat [18] = test: concentration in plasma after dosing; conditions: dosed: Phenolphthalein, 25 mg/kg, iv, Female, F344; remark: listed apart in the source
Rat [19] = test: concentration in plasma after dosing; conditions: dosed: Phenolphthalein, 25 mg/kg, iv, Female, F344; remark: listed apart in the source
Rat [20] = test: concentration in plasma after dosing; conditions: 1 h; dosed: Phenolphthalein; 25 mg/kg; iv; Male; F344
Rat [21] = test: concentration in plasma after dosing; conditions: dosed: Phenolphthalein, 25 mg/kg, iv, Male, F344; remark: listed apart in the source
Rat [22] = test: concentration in plasma after dosing; conditions: dosed: Phenolphthalein, 25 mg/kg, iv, F344
Rat [23] = test: concentration in plasma after dosing; conditions: dosed: Phenolphthalein, 25 mg/kg, iv, Female, F344; remark: listed apart in the source
Rat [24] = test: concentration in plasma after dosing; conditions: 3 h; dosed: Phenolphthalein; 25 mg/kg; iv; Male; F344
Rat [25] = test: concentration in plasma after dosing; conditions: dosed: Phenolphthalein, 25 mg/kg, iv, Female, F344; remark: listed apart in the source
Rat [26] = test: concentration in plasma after dosing; conditions: dosed: Phenolphthalein, 25 mg/kg, iv, Female, F344; remark: listed apart in the source
Rat [27] = test: concentration in plasma after dosing; conditions: dosed: Phenolphthalein, 25 mg/kg, iv, Female, F344; remark: listed apart in the source
Rat [28] = test: concentration in plasma after dosing; conditions: 5 h; dosed: Phenolphthalein; 25 mg/kg; iv; Male; F344; remark: listed apart in the source
Rat [29] = test: concentration in plasma after dosing; conditions: 3 h; dosed: Phenolphthalein; 25 mg/kg; iv; Male; F344; remark: listed apart in the source
Rat [30] = test: concentration in plasma after dosing; conditions: 5 min; dosed: Phenolphthalein; 25 mg/kg; iv; Male; F344; remark: listed apart in the source
Rat [31] = test: concentration in plasma after dosing; conditions: 2.5 min; dosed: Phenolphthalein; 25 mg/kg; iv; Male; F344; remark: listed apart in the source
Rat [32] = test: concentration in plasma after dosing; conditions: dosed: Phenolphthalein, 25 mg/kg, iv, Female, F344; remark: listed apart in the source

ClC(Cl)(Cl)Cl [carbon tetrachloride]
concentration in blood [ng/mL], rat [1], dosed: carbon tetrachloride, duration: 120 min
Conditions	100 ppm	1000 ppm
0.1277 h	401	4510
0.2902 h	401	–
0.305 h	–	4270
0.4232 h	340	–
0.4675 h	–	4510
0.6891 h	240	–
0.7039 h	–	4750
0.9551 h	240	–
0.9698 h	–	3670
1.457 h	240	–
1.472 h	–	2640
1.96 h	–	2860
1.975 h	140	–
2.462 h	140	1020
2.965 h	140	1060
3.954 h	40.1	–
3.969 h	–	761
4.944 h	40.1	–
4.974 h	–	701
5.979 h	20	–
5.993 h	–	441
7.013 h	–	220
7.988 h	–	220
8.993 h	–	240
9.983 h	–	160
194 s	–	6310
247 s	501	5190

rat [1], dosed: carbon tetrachloride, duration: 120 min, during exposure
Conditions	concentration in blood [ng/mL]
-179 s, 1000 ppm	11200
-125 s, 100 ppm	681
-1.941 h, 1000 ppm	5690
-1.867 h, 1000 ppm	7110
-1.852 h, 100 ppm	441
-1.793 h, 100 ppm	601
-1.69 h, 100 ppm	741
-1.675 h, 1000 ppm	7550
-1.527 h, 100 ppm	481
-1.498 h, 1000 ppm	6170
-1.276 h, 1000 ppm	7510
-1.261 h, 100 ppm	421
-1.054 h, 1000 ppm	6930
-1.025 h, 100 ppm	561
-0.8032 h, 100 ppm	601
-0.7884 h, 1000 ppm	7730
-0.5668 h, 1000 ppm	8190
-0.5372 h, 100 ppm	461
-0.3008 h, 100 ppm	881
-0.2861 h, 1000 ppm	10000

CC(C)(O)CC(=O)O [3-hydroxy-3-methyl-butyrate]
human
Conditions	amount in urine
6.255 h	52.2
12.14 h	81.7
18.19 h	45.7
24.05 h	43.6
30.19 h	32.9
36.26 h	24.2
42.12 h	11.1
48.2 h	19.7
305 s	19.7

c1cc2ccc3cccc4ccc(c1)c2c34 [total 14C-pyrene]
rat [1], dosed: pyrene, male, Wistar, radiolabel
Conditions	concentration in blood [ng/mL]
0.2501 h, 200 mg/m^3, duration: 95 min	1940
0.253 h, 500 mg/m^3, duration: 95 min	16900
0.263 h, 800 mg/m^3, duration: 95 min	41000
0.5176 h, 500 mg/m^3, duration: 95 min	14700
0.5339 h, 800 mg/m^3, duration: 95 min	41000
0.8638 h, 800 mg/m^3, duration: 95 min	43500
0.87 h, 500 mg/m^3, duration: 95 min	12400
0.875 h, 200 mg/m^3, duration: 95 min	1190
1.216 h, 500 mg/m^3, duration: 95 min	9070
1.222 h, 800 mg/m^3, duration: 95 min	42700
1.227 h, 200 mg/m^3, duration: 95 min	1020
1.722 h, 500 mg/m^3, duration: 95 min	6760
1.724 h, 800 mg/m^3, duration: 95 min	34600
1.733 h, 200 mg/m^3, duration: 95 min	990
2.225 h, 500 mg/m^3, duration: 95 min	5300
2.235 h, 800 mg/m^3, duration: 95 min	30300
2.245 h, 200 mg/m^3, duration: 95 min	837
2.901 h, 200 mg/m^3, duration: 95 min	773
2.91 h, 800 mg/m^3, duration: 95 min	24100
2.926 h, 500 mg/m^3, duration: 95 min	4130
3.568 h, 800 mg/m^3, duration: 95 min	21000
3.582 h, 200 mg/m^3, duration: 95 min	714
3.588 h, 500 mg/m^3, duration: 95 min	3380
4.567 h, 800 mg/m^3, duration: 95 min	15500
4.569 h, 200 mg/m^3, duration: 95 min	695
4.577 h, 500 mg/m^3, duration: 95 min	3050
6.023 h, 800 mg/m^3, duration: 95 min	11100
6.027 h, 500 mg/m^3, duration: 95 min	2510
7.481 h, 800 mg/m^3, duration: 95 min	9810
32 min, 200 mg/m^3, duration: 95 min	1460
34 s, 500 mg/m^3, duration: 95 min	15900
79 s, 200 mg/m^3, duration: 95 min	2240

rat [1], dosed: pyrene, male, Wistar, radiolabel, during exposure
Conditions	concentration in blood [ng/mL]
-28 s, 800 mg/m^3, duration: 95 min	40700
-1.353 h, 200 mg/m^3, duration: 95 min	659
-1.349 h, 500 mg/m^3, duration: 95 min	2480
-1.122 h, 500 mg/m^3, duration: 95 min	6670
-1.119 h, 800 mg/m^3, duration: 95 min	8210
-1.09 h, 200 mg/m^3, duration: 95 min	1400
-0.7764 h, 800 mg/m^3, duration: 95 min	19900
-0.7622 h, 200 mg/m^3, duration: 95 min	2040
-0.7591 h, 500 mg/m^3, duration: 95 min	10200
-0.4362 h, 800 mg/m^3, duration: 95 min	29200
-0.434 h, 200 mg/m^3, duration: 95 min	2250
-0.4242 h, 500 mg/m^3, duration: 95 min	12700

ClC(Cl)Cl [chloroform]
rat [1], dosed: chloroform, 100 ppm, duration: 360 min
Conditions	concentration in blood [µg/g]
0.4971 h	0.55
2.006 h	0.151

rat [1], dosed: chloroform, 100 ppm, duration: 360 min, during exposure
Conditions	concentration in blood [µg/g]
-31 s	1.02
-5.747 h	0.18
-5.503 h	1.05
-4.997 h	1.05
-3 h	1.25

O=C1OC(c2ccc(O)cc2)(c2ccc(O)cc2)c2ccccc21 [Phenolphthalein]
Conditions	concentration in plasma [ng/mL]
Rat [2], 2 h	636
Rat [2], 8 h	110
Rat [3], 4 h	127
Rat [3], 7 h	36.5
Rat [4], 2 h	662
Rat [4], 8 h	83.6
Rat [5], 5 h	58.5
Rat [5], 10 h	17.4
Rat [6], 1 h	2380
Rat [6], 6 h	199
Rat [7], 1 h	841
Rat [7], 6 h	290
Rat [8], 2 h	261
Rat [8], 8 h	46.7
Rat [11], 5 min	52100
Rat [11], 24 h	23
Rat [15], 3 h	153
Rat [15], 12 h	26.7
Rat [17], 5 min	5180
Rat [17], 24 h	69.4
Rat [18], 2 h	261
Rat [18], 8 h	43.2
Rat [19], 4 h	47.5
Rat [19], 7 h	15.5
Rat [21], 4 h	366
Rat [21], 7 h	63
Rat [23], 2.5 min	164000
Rat [23], 20 h	22
Rat [25], 5 h	56.9
Rat [25], 10 h	70.2
Rat [26], 1 h	1400
Rat [26], 6 h	392
Rat [27], 3 h	336
Rat [27], 12 h	96
Rat [32], 2.5 min	167000
Rat [32], 20 h	17.4

Conditions	concentration in plasma [ng/mL]
Rat [9]	552
Rat [10]	24.5
Rat [12]	58300
Rat [13]	216000
Rat [14]	25.1
Rat [16]	20.3
Rat [20]	1990
Rat [24]	94.5
Rat [28]	19.1
Rat [29]	561
Rat [30]	58500
Rat [31]	219000

concentration in plasma [ng/mL], Rat [22]
Conditions	Female	Male
1 h	1090	1790
2 h	259	592
2.5 min	115000	195000
3 h	290	43.2
4 h	173	317
5 h	105	691
5 min	52300	51000
6 h	89.9	59.4
7 h	56.9	248
8 h	32.4	274
10 h	45.5	42.3
12 h	98.5	–
16 h	120	20.2
20 h	18.6	–
24 h	60.2	–
